A selection: hits, their analogues and other compounds. The true share with any hit is near 2.8%.
PAFAH1B3 inh = PAFAH1B3 (human) inhibition; 0.28% of 340,000 active; recombinant PAFAH1B3, FP-rhodamine probe, fluorescence polarization; inhibition, % at 3.39 µM; AID 492972; Q15102;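 active means inhibition above the screen-wide average of all tested compounds plus 3 SD, cut at about 25% in these data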
Target sequence (Q15102 whole entry, looked up): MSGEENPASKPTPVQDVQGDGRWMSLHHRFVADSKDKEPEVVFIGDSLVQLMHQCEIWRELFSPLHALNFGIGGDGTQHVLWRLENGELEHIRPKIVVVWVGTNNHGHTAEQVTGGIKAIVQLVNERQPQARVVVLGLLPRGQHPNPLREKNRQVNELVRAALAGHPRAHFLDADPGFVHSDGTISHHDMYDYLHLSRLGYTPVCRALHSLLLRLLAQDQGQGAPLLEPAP
ASAP1 GAP inh = ASAP1 ArfGAP inhibition | ASAP1-stimulated ARF1 GTP hydrolysis, GDP FP detection | inhibition, % at 16.5 µM | 0.19% of 360,000 active; in the data active means inhibition above about 25%
pPAFAH inh = inhibitors of human plasma PAF acetylhydrolase (pPAFAH). Q13093. recombinant pPAFAH, FP-rhodamine probe fluorescence polarization. inhibition, % at 3.39 µM. 1.5% of 330,000 active;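 active means inhibition above the mean inhibition across the screen plus 3 SD, cut at about 25% in these data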;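 further: inhibitors block binding of the rhodamine activity-based probe so polarization drops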
Target sequence (Q13093 whole entry, looked up): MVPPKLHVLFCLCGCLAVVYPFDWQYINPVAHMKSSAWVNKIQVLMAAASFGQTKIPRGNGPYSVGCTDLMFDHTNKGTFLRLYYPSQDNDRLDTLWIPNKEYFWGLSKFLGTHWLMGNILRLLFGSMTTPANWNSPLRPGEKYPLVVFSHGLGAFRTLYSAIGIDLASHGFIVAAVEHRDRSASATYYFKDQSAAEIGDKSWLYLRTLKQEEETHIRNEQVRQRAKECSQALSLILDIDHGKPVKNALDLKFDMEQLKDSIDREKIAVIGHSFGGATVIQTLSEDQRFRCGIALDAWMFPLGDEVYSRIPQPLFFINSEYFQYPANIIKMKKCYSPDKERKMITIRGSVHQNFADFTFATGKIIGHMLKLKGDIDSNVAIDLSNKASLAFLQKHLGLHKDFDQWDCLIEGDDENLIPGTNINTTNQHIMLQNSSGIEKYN
PAFAH2 FP inh = PAFAH2 (human) inhibition. Q99487. recombinant PAFAH2, FP-rhodamine activity probe, fluorescence polarization. inhibition, % at 3.39 µM. 0.99% of 340,000 active. AID 492956;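 active means inhibition above the mean over all tested compounds plus 3 SD, cut at about 30% in these data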;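 further: inhibitors block probe labeling of enzyme so polarization drops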
ARFGAP1 inhibitor = inhibits rat ARF GTPase activating protein 1 | 0.26% of 360,000 active | AID 651572 | Q62848 | Arfgap1-stimulated ARF1 GTP hydrolysis, GDP FP detection | inhibition, % at 16.5 µM;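 active means inhibition above a per-plate limit, mean inhibition of low control wells plus 3 SD, cut at about 25% in these data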
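Replicates: Single well per compound | Assay system: Truncated rat Arfgap1 GAP domain | Control set: No-Arfgap1 wells (100%) versus DMSO full-reaction wells (0%) | Times: Enzyme reaction 120 min at 25 °C after 20 min preincubation | Reagent: Human ARF1(Δ1-17)-GTP substrate | Measured by: Tracer-displacement fluorescence polarization with EDTA stop, 620/688 nm | Measure: Percent inhibition of Arfgap1-stimulated GTP hydrolysis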
PAFAH1B2 FP inh = inhibitors of human PAFAH1B2 | P68402 | recombinant PAFAH1B2, FP-rhodamine activity probe, fluorescence polarization | inhibition, % at 3.39 µM | 1.2% of 340,000 active;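 active means inhibition above the mean of all tested compounds plus 3 SD, cut at about 24% in these data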
PAFAH2 FP conf = PAFAH2 (human) inhibition, confirmed; recombinant PAFAH2, FP-rhodamine activity probe, fluorescence polarization; shares compounds with PAFAH2 FP inh; inhibition, % at 3.39 µM; AID 493030; 65% of 2,300 active;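 active means mean inhibition over three repeats above a set limit taken from the earlier primary screen, cut at about 30% in these data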;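 further: inhibitor blocks binding of rhodamine activity probe so polarization falls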
A number is an active result; i = inactive; nt = no result shown.

SMILES	PAFAH1B3 inh	ASAP1 GAP inh	pPAFAH inh	PAFAH2 FP inh	ARFGAP1 inhibitor	PAFAH1B2 FP inh	PAFAH2 FP conf
COc1cc(OC)cc(C(=O)OCC(=O)NC2CCCCCC2)c1	i	i	i	61.0	i	i	59.4
Cc1noc(C)c1C(=O)OC(C)C(=O)c1c[nH]c2ccccc12 (centres undefined)	nt	i	nt	nt	i	nt	nt
Cn1c(CC(O)c2nc3ccccc3n2C)nc2ccccc21 (centres undefined)	nt	i	nt	nt	i	nt	nt
CN1OC[C@@H]2CN(S(=O)(=O)c3cccc(C(F)(F)F)c3)[C@H](c3ccc(N4CCCCC4)cc3)C[C@@H]21	nt	i	nt	nt	i	nt	nt
O=C(OCc1nnc(-c2ccccc2Br)o1)c1ccco1	i	i	i	53.0	i	i	49.6
CC1(C(=O)NCc2cccc3ccccc23)CCN1Cc1cc2ccccc2o1 (centres undefined)	nt	i	nt	nt	i	nt	nt
Cc1cccc(-c2nc3ccccc3c3nncn23)c1	i	i	i	159	i	i	i
COc1ccc(C(=O)OCC(=O)NC2CCCCCC2)cc1OC	i	i	i	93.2	i	i	82.6
O=C(COC(=O)C1CCC1)NCc1ccc(F)cc1	i	i	i	i	i	i	nt
Cc1cc(C(=O)OCC(=O)NC(C)c2ccc(F)cc2)c(C)o1 (centres undefined)	i	i	i	48	i	i	34
CCOc1cc(C(=O)OCC(=O)NC(C)c2ccccc2)ccc1OCC(=O)N1CCOCC1 (centres undefined)	i	i	i	91.9	i	i	70.5
O=C(COC(=O)c1ccco1)Nc1ccc2c(c1)OCCO2	i	i	i	51	i	i	37
C[C@H](CO)N1C[C@H](C)[C@@H](CN(C)S(=O)(=O)c2cccc(C#N)c2)OCc2cn(nn2)CCCC1=O	nt	i	nt	nt	i	nt	nt
O=C(COC(=O)c1ccc(O)cc1O)NC1CCCCCC1	i	i	i	46.4	i	i	31.2
CCC(C)Oc1cc(-c2ccnc(Nc3cccc(Cl)c3)n2)ccn1 (centres undefined)	i	i	i	i	i	i	nt
COc1ccc(NC(=O)COC(=O)c2ccc(N3CCCC3=O)cc2)cc1	i	i	i	83.5	i	i	67.0
COc1ccc(C(=O)OCC(=O)NC2CCCCCCC2)cc1OC	i	i	i	86.6	i	i	78.0
CCc1ccc(/C=C2\Oc3c(ccc(O)c3CN3CCN(CCO)CC3)C2=O)cc1	i	i	i	58	i	i	39
Cc1ccc(/C=C/C(=O)OCC(=O)NC(C)c2ccccc2)o1 (centres undefined)	i	i	i	54	i	i	38
O=C(CCNS(=O)(=O)c1ccccc1)OCC(=O)c1ccc(Br)cc1	i	i	i	i	i	i	nt
Cc1ccc(C(=O)OCC(=O)NC2CCCCCC2)c(C)c1	i	i	nt	85.7	i	i	78.2
NC(=O)NC(=O)COC(=O)c1sc2ccccc2c1Cl	i	i	i	i	i	i	nt
O=C(COC(=O)/C=C/c1ccccc1)Nc1ccc2c(c1)OCCO2	i	i	i	68.8	i	i	55.7
CCNC(=O)COC(=O)/C=C/c1cccs1	i	i	i	i	i	i	nt
O=C(COC(=O)/C=C/c1ccccc1)Nc1cccc(Oc2ccccc2)c1	i	i	i	35.8	i	i	31.7
SMILES	PAFAH1B3 inh	ASAP1 GAP inh	pPAFAH inh	PAFAH2 FP inh	ARFGAP1 inhibitor	PAFAH1B2 FP inh	PAFAH2 FP conf
O=C(Nc1cccc(F)c1)/C(=C\c1ccco1)NC(=O)c1ccco1	i	i	i	i	i	i	nt
O=C(OCc1nc(-c2ccccc2Cl)no1)c1ccco1	i	i	i	42.1	i	i	41.2
CC(=O)Oc1ccc2c(=O)oc(-c3ccccc3)nc2c1	i	i	i	41	i	i	40
COc1ccccc1NC(=O)CSc1nnc(Cc2cccs2)n1C	i	i	i	66	i	i	i
O=C(COC(=O)C1CC2C=CC1C2)Nc1ccccc1[N+](=O)[O-] (centres undefined)	i	i	i	77	i	i	58
CC1Cc2ccccc2N1C(=O)COC(=O)c1ccc(N(C)C)cc1 (centres undefined)	i	i	i	54.5	i	i	55.1
CN(C)S(=O)(=O)c1ccc(Cl)c(NC(=O)COC(=O)CCSc2ccccc2)c1	i	i	i	i	i	i	nt
O=C(CSc1nnnn1-c1ccc(Cl)c(C(=O)O)c1)NC(c1ccccc1)c1ccccc1	i	i	i	i	i	i	nt
Cc1noc(C)c1S(=O)(=O)NC(=O)C1(C)CCN1C(=O)C1(c2ccc(Cl)cc2)CCC1 (centres undefined)	nt	i	nt	nt	i	nt	nt
COc1cccc(-c2oc3c(c2C(=O)OCCN(C)C)C(O)CCC3)c1 (centres undefined)	nt	i	nt	nt	i	nt	nt
COc1cc(Cl)c(C)cc1NC(=O)COC(=O)C1CC1C (centres undefined)	i	i	i	i	i	i	nt
COc1ccc(/C=C/C(=O)OCC(=O)NCCC2=CCCCC2)cc1S(=O)(=O)N1CCOCC1	i	i	i	64.6	i	i	44.2
CCOC(=O)C1CC2=C(CCCC2=O)NC1=O (centres undefined)	i	i	nt	32.3	i	i	i
COC(=O)N/N=C/c1cn(CCOc2cccc(OC)c2)c2ccccc12	i	i	i	i	i	i	nt
Cc1nn(-c2ccccc2)c(C)c1NC(=O)COC(=O)/C=C/c1ccccc1	i	i	i	38.6	i	i	32.3
Cn1cnnc1SCC(=O)Nc1sc2c(c1C(N)=O)CCC2	i	i	34.4	37.8	i	i	i
Clc1ccccc1Cc1noc(CN2CCN(Cc3ccccn3)CC2)n1	i	i	i	32.6	i	i	i
COc1ccc(NS(=O)(=O)c2cc([N+](=O)[O-])ccc2NN=Cc2ccccc2OCC(=O)O)cc1	i	i	i	49	i	i	i
CCOc1ccc(C(=O)OC(C)CN2CCCCC2)cc1 (centres undefined)	i	i	i	56.6	i	i	i
Cc1nnsc1-c1nc2ccccc2n1C(CCc1ccccc1)c1nc2ccccc2[nH]1 (centres undefined)	nt	i	nt	nt	i	nt	nt
Cc1ccc(NC(=O)COC(=O)c2ccc(-n3nc(C)cc3C)cc2)c(F)c1	i	i	i	42	i	i	43
CC(C)=CCc1c2c(c3occ(-c4ccc(O)cc4)c(=O)c3c1O)C=CC(C)(C)O2	i	i	i	i	i	i	nt
CC(C)c1ccc(NC(=O)COC(=O)C2CC3C=CC2C3)cc1 (centres undefined)	i	i	i	44	i	i	i
COc1ccc(N2CCN(C(=O)NCc3ccc(C)cc3)CC2)cc1	i	i	i	i	i	i	nt
CC(C)C[C@H]1CNC(=S)N1CC1CCN(CCCC2CCCC2)CC1	i	i	nt	i	i	i	nt
O=C(COC(=O)C1C2CC3OC(=O)C1C3C2)Nc1ccc(Br)cc1 (centres undefined)	i	i	i	79	i	i	71
